Published values gathered from unrelated publications.
Compare with care: the assays were run in different laboratories.
Target: Tyrosine-protein kinase Fes/Fps (FES, Homo sapiens, UniProt P07332)

Compound | read-out | mode | technique | tested at | measurement | result
Cn1cncc1[C@@](O)(COc1ccc(C#N)cc1-c1ccc(OC(F)(F)F)cc1)c1ccc(C#N)cc1 | cell-free assay | – | competition with immobilised ligand | 1 µM | remaining binding | 100%
C#Cc1n[nH]c2c(-c3cn(C(C)c4ccccn4)c(=O)[nH]c3=O)cc(F)cc12 (stereo not drawn) | enzyme activity | inhibitor | – | 1 µM | inhibition | 5.3%
CC(C)(C)c1cc(C=C(C#N)C#N)cc(Br)c1O | enzyme activity | inhibitor | – | 0.5 µM | remaining activity | 105%
Cn1cc(-c2cc(F)cc(N3CCn4c(cc5c4CCCC5)C3=O)c2CO)cc(Nc2ccc(N3CCN(C4COC4)CC3)cn2)c1=O | enzyme activity | inhibitor | – | 0.1 µM | inhibition | 9%
Nc1ncc(-c2nc(N3CCOCC3)nc(N3CCOCC3)n2)c(C(F)F)n1 | binding | – | competition with immobilised ligand | 10 µM | remaining binding | 91%
C[C@H](C(=O)N[C@H]1COc2ccccc2[C@@H]1S(C)(=O)=O)c1ccc(F)cc1 | enzyme activity | inhibitor | – | 10 µM | inhibition | -14%
Cc1nn(C)cc1-c1nc2c(N3CCN(Cc4ccc(Cl)cc4)CC3)c(Cl)cnc2[nH]1 | binding | – | competition with immobilised ligand | 1 µM | remaining binding | 100%
Cn1cc(-c2cccc(N3CCc4c(sc5c4CC(C)(C)C5)C3=O)c2CO)cc(Nc2ccncn2)c1=O | enzyme activity | inhibitor | – | 1 µM | inhibition | 4%
O=c1[nH]c2ccccc2n1C1CCN(Cc2ccc(-c3[nH]c4cc5ncnc5cc4nc3-c3ccccc3)cc2)CC1 | cell-free assay | – | – | 0.5 µM | remaining signal | 101%
COc1ncccc1-c1cnn2ccc(N3CCN(C(=O)OC(C)C)CC3)nc12 | binding | – | competition with immobilised ligand | 1 µM | remaining binding | 100%
c1ccc(C(NCCNC(c2ccccc2)c2ccccc2)c2ccccc2)cc1 | enzyme activity | inhibitor | – | 10 µM | inhibition | -2%
C#Cc1n[nH]c2c(-c3cn([C@@H](C)c4ccccc4)c(=O)[nH]c3=O)cc(F)cc12 | enzyme activity | inhibitor | – | 0.1 µM | inhibition | 7.4%
